According to ChEMBL document CHEMBL1909500, “Synthesis and in vitro anticancer activity of 6,7-methylenedioxy (or 5-hydroxy-6-methoxy)-2-(substituted selenophenyl)quinolin-4-one analogs” (Eur J Med Chem, 2011):
Active and inactive are the calls of the source. The rule behind the calls is not given here.

Assays:
IGROV-1 = assay: Anticancer activity against human IGROV1 cells after 48 hrs by MTT assay; assay type: functional; conditions: IGROV-1, 48 h
HL-60 [1] = assay: Growth inhibition of human HL60 cells at 0.1 to 1 uM by trypan blue exclusion assay; assay type: functional, cell-based; conditions: TDE = time-dependent effect
Method in brief: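 HL-60 cells were given the indicated concentrations for 24 h and 48 h. Viable cells were counted by trypan blue exclusion. Values are mean ± SD of four independent experiments.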

HT-29 = assay: Anticancer activity against human HT-29 cells after 48 hrs by MTT assay; assay type: functional; conditions: HT-29, 48 h
ACHN = assay: Anticancer activity against human ACHN cells after 48 hrs by MTT assay; assay type: functional
MDA-MB-468 = assay: Anticancer activity against human MDA-MB-468 cells after 48 hrs by MTT assay; assay type: functional; conditions: MDA-MB-468, 48 h
HCC 2998 = assay: Anticancer activity against human HCC2998 cells after 48 hrs by MTT assay; assay type: functional; conditions: HCC 2998, 48 h
[2] = Cytotoxicity against human Hep3B cells after 48 hrs by MTT assay; assay type: functional, cell-based, Hep 3B2
Method in brief: (§1)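 Hep 3B (hepatoma) or Detroit 551 (normal skin) cells, grown at 37 °C and 5% CO₂ in DMEM with 10% FBS, penicillin/streptomycin and 1% L-glutamine, were used in log phase. Cells were exposed to vehicle or compound for 48 h. Growth was read by MTT reduction at 570 nm, and IC50 was calculated.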

A498 = assay: Anticancer activity against human A498 cells after 48 hrs by MTT assay; assay type: functional; conditions: A498, 48 h
SNB-19 = assay: Anticancer activity against human SNB19 cells after 48 hrs by MTT assay; assay type: functional; conditions: SNB-19, 48 h
NCI-H522 = assay: Anticancer activity against human NCI-H522 cells after 48 hrs by MTT assay; assay type: functional; conditions: NCI-H522, 48 h
COLO 205 = assay: Anticancer activity against human COLO205 cells after 48 hrs by MTT assay; assay type: functional; conditions: COLO 205, 48 h
SK-MEL-28 = assay: Anticancer activity against human SK-MEL-28 cells after 48 hrs by MTT assay; assay type: functional; conditions: SK-MEL-28, 48 h
HCT-116 = assay: Anticancer activity against human HCT116 cells after 48 hrs by MTT assay; assay type: functional; conditions: HCT-116, 48 h
HL-60 [3] = assay: Cell cycle arrest in human HL60 assessed as cell accumulation in S phase at 1 uM after 24 hrs by propidium iodide staining-based flow cytometric analysis; assay type: functional
Method in brief: (§2)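 HL-60 cells were preincubated for 3 h with or without the pan-caspase inhibitor z-VAD-fmk, then co-exposed to compound at 1 μM for 24 h. Cells were washed in PBS and fixed overnight in ice-cold 70% ethanol at −20 °C. They were stained for 30 min in the dark with propidium iodide 4 μg/mL, 0.1 mg/ml RNase and 1% Triton X-100. DNA content was read on a FACScan flow cytometer.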

Detroit 551 = assay: Cytotoxicity against human Detroit 551 cells after 48 hrs by MTT assay; assay type: cell-based; conditions: Detroit 551, 48 h; method in brief: as §1
OVCAR-8 = assay: Anticancer activity against human OVCAR8 cells after 48 hrs by MTT assay; assay type: functional; conditions: OVCAR-8, 48 h
NCI-H322M = assay: Anticancer activity against human NCI-H322M cells after 48 hrs by MTT assay; assay type: functional
HOP-62 = assay: Anticancer activity against human HOP62 cells after 48 hrs by MTT assay; assay type: functional; conditions: HOP-62, 48 h
HL-60 [4] = assay: Cytotoxicity against human HL60 cells after 48 hrs by MTT assay; assay type: functional, cell-based; conditions: HL-60, 48 h
Method in brief: (§3)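 H460 or HL-60 cells were exposed to vehicle or compound for 48 h. Growth was read by MTT reduction at 570 nm, and IC50 was calculated.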

HL-60 [5] = assay: Induction of apoptosis in human HL60 cells assessed as formation of apoptotic bodies at 1 uM after 24 hrs; assay type: functional, cell-based
Method in brief: (§4)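 HL-60 cells were exposed to 1 μM for 24 h. Apoptotic morphology, scored as cell shrinkage and apoptotic bodies, was examined by microscopy at 200×.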

HL-60(TB) = assay: Anticancer activity against human HL-60(TB) cells after 48 hrs by MTT assay; assay type: functional; conditions: HL-60, 48 h
HCT-15 = assay: Anticancer activity against human HCT15 cells after 48 hrs by MTT assay; assay type: functional; conditions: HCT-15, 48 h
HL-60 [6] = assay: Cell cycle arrest in human HL60 assessed as cell accumulation in G0/G1 phase at 1 uM after 24 hrs by propidium iodide staining-based flow cytometric analysis; assay type: functional; method in brief: as §2
HL-60 [7] = assay: Induction of apoptosis in human HL60 cells assessed as cell shrinkage at 1 uM after 24 hrs; assay type: functional, cell-based; method in brief: as §4
[8] = Anticancer activity against human Hs 578T cells after 48 hrs by MTT assay; assay type: functional
HL-60 [9] = assay: Cell cycle arrest in human HL60 assessed as cell accumulation in G0/G1 phase at 1 uM after 24 hrs pretreated with pan-caspase inhibitor z-VAD-fmk for 3 hrs by propidium iodide staining-based flow cytometric analysis; assay type: functional; parameters: scale not given: the % may be the effect or the level left; method in brief: as §2
OVCAR-3 = assay: Anticancer activity against human OVCAR3 cells after 48 hrs by MTT assay; assay type: functional; conditions: OVCAR-3, 48 h
OVCAR-5 = assay: Anticancer activity against human OVCAR5 cells after 48 hrs by MTT assay; assay type: functional; conditions: OVCAR-5, 48 h
HL-60 [10] = assay: Cell cycle arrest in human HL60 assessed as cell accumulation in G2/M phase at 1 uM after 24 hrs pretreated with pan-caspase inhibitor z-VAD-fmk for 3 hrs by propidium iodide staining-based flow cytometric analysis; assay type: functional; parameters: scale not given: the % may be the effect or the level left; method in brief: as §2
NCI-H460 = assay: Cytotoxicity against human H460 cells after 48 hrs by MTT assay; assay type: functional, cell-based; conditions: NCI-H460, 48 h; method in brief: as §3
Malme-3M = assay: Anticancer activity against human MALME-3M cells after 48 hrs by MTT assay; assay type: functional
[11] = read-out: pLC50 (the source's name) (converted)

Compound: Cc1ccc(-c2cc(=O)c3cc4c(cc3[nH]2)OCO4)[se]1
- GI50 (IGROV-1): 145 nM
- CC50 (IGROV-1; [11]): > 100000 nM
- TGI (IGROV-1; read-out: pTGI (converted)): 457 nM
- growth inhibition (GI) (HL-60 [1]): tde
- GI50 (HT-29): 269 nM
- CC50 (HT-29; [11]): > 100000 nM
- TGI (HT-29; read-out: pTGI): > 100000 nM
- GI50 (ACHN): 759 nM
- CC50 (ACHN; [11]): > 100000 nM
- TGI (ACHN; read-out: pTGI): > 100000 nM
- GI50 (MDA-MB-468): 562 nM
- CC50 (MDA-MB-468; [11]): > 100000 nM
- TGI (MDA-MB-468; read-out: pTGI): > 100000 nM
- GI50 (HCC 2998): 288 nM
- CC50 (HCC 2998; [11]): > 100000 nM
- TGI (HCC 2998; read-out: pTGI): > 100000 nM
- IC50 [2]: 200 nM
- GI50 (A498): 372 nM
- CC50 (A498; [11]): > 100000 nM
- TGI (A498; read-out: pTGI): > 100000 nM
- GI50 (SNB-19): 389 nM
- CC50 (SNB-19; [11]): > 100000 nM
- TGI (SNB-19; read-out: pTGI): > 100000 nM
- GI50 (NCI-H522): 288 nM
- CC50 (NCI-H522; [11]): > 100000 nM
- TGI (NCI-H522; read-out: pTGI (converted)): 537 nM
- GI50 (COLO 205): 2630 nM
- CC50 (COLO 205; [11]): > 100000 nM
- TGI (COLO 205; read-out: pTGI): > 100000 nM
- GI50 (SK-MEL-28): 794 nM
- CC50 (SK-MEL-28; [11]): > 100000 nM
- TGI (SK-MEL-28; read-out: pTGI): > 100000 nM
- GI50 (HCT-116): 288 nM
- CC50 (HCT-116; [11]): > 100000 nM
- TGI (HCT-116; read-out: pTGI): > 100000 nM
- Activity (HL-60 [3]): 41.6%
- IC50 (Detroit 551): > 25000 nM
- GI50 (OVCAR-8): 339 nM
- CC50 (OVCAR-8; [11]): > 100000 nM
- TGI (OVCAR-8; read-out: pTGI): > 100000 nM
- GI50 (NCI-H322M): > 100000 nM
- CC50 (NCI-H322M; [11]): > 100000 nM
- TGI (NCI-H322M; read-out: pTGI): > 100000 nM
- GI50 (HOP-62): 562 nM
- CC50 (HOP-62; [11]): > 100000 nM
- TGI (HOP-62; read-out: pTGI): > 100000 nM
- IC50 (HL-60 [4]): 300 nM
- Activity (HL-60 [5]): Active
- GI50 (HL-60(TB)): 204 nM
- CC50 (HL-60(TB); [11]): 933 nM
- TGI (HL-60(TB); read-out: pTGI (converted)): 437 nM
- GI50 (HCT-15): 339 nM
- CC50 (HCT-15; [11]): > 100000 nM
- TGI (HCT-15; read-out: pTGI): > 100000 nM
- Activity (HL-60 [6]): 14.3%
- Activity (HL-60 [7]): Active
- GI50 [8]: 347 nM
- CC50 [8, 11]: > 100000 nM
- TGI ([8]; read-out: pTGI): > 100000 nM
- Activity (HL-60 [9]): 8.3%
- GI50 (OVCAR-3): 240 nM
- TGI (OVCAR-3; read-out: pTGI (converted)): 457 nM
- GI50 (OVCAR-5): 1700 nM
- CC50 (OVCAR-5; [11]): > 100000 nM
- TGI (OVCAR-5; read-out: pTGI): > 100000 nM
- Activity (HL-60 [10]): 55.5%
- IC50 (NCI-H460): 400 nM
- GI50 (Malme-3M): 427 nM
- CC50 (Malme-3M; [11]): > 100000 nM
- TGI (Malme-3M; read-out: pTGI): > 100000 nM
